Structures are written as SMILES.

A short description of the series: Toxicity liver stage against HepG2, at 10uM. It is filed as cell-based. The arrangement: test concentration 10 uM, cell line HepG2-A16-CD81EGFP. The following applies: human, HepG2-A16-CD81EGFP cells; read-out: INHIBITION
An outline of the steps: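 Uninfected HepG2-A16-CD81EGFP cells, 3 × 10^3 per well, 1536-well, plated on prespotted compound at 10 μM final, parasite-free screening media added to match infected plates; puromycin 10 μM positive, DMSO 0.5% negative; run in parallel with 48 h PbLuc assay at 37 °C, 5% CO2; viability by CellTiter-Glo luminescence, normalized to controls.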
`CCNC(=O)N1CCC(c2ccccc2)C1` (stereo unspecified): the cytotoxicity at 10 µM is -3.57%.

Turning to `NC(=O)CN1C(=O)CO[C@H]2CN(Cc3ccc(Cl)cc3)C[C@H]21`, the cytotoxicity at 10 µM came to 13%.

As to `CN1C(=O)CO[C@H](c2ccc(NC(=O)Cc3cccs3)cc2)[C@H]1CO`, the cytotoxicity at 10 µM is 0.931%.

Consider `CC1CCN(C(=O)c2cnc3cc(C(=O)N(C)C)n(C)c3c2)CC1`, for which the cytotoxicity at 10 µM is 6.14%.

`CSCC[C@H](NC(=O)Cn1ccc2ccc(Cl)cc21)C(=O)O`: the cytotoxicity at 10 µM came to 6.59%.

As to `COc1ccc2nnc(CCCC(=O)NCCc3ccccc3)n2n1`, the cytotoxicity at 10 µM was -5.11%.

With `COCCCN1CC2(CCCCN2C(C)=O)CC1=O` (stereo unspecified), the cytotoxicity at 10 µM stood at 16.3%.

As to `Cc1cc(F)ccc1C(=O)N1C[C@@H]2COC[C@]2(COCC2CC2)C1`, the cytotoxicity at 10 µM was -146%.

With `O=C(NC1CCc2c(ccc(=O)n2CC2CC2)C1)c1ccsc1` (stereo unspecified), the cytotoxicity at 10 µM was -4.48%.

In the case of `O=C(Cc1ccccn1)N1CCC2(CCCN(CC3CCOCC3)C2)C1` (stereo unspecified), the cytotoxicity at 10 µM was -122%.

Consider `COc1nn(C)c2c1CCCN(S(=O)(=O)c1cccc(F)c1)C2`, for which the cytotoxicity at 10 µM was -129%.

In the case of `O=C(c1cscn1)N1CC[C@@H]2[C@@H]1CCN2c1ccccn1`, the cytotoxicity at 10 µM amounted to 5.95%.

Consider `Cc1ccc(C(=O)N2CCc3ncnc(C)c3CC2)o1`, for which the cytotoxicity at 10 µM was found to be 7.89%.

Turning to `COCC1COCCC12CCN(C(=O)CCc1ccccc1C)CC2` (stereo unspecified), the cytotoxicity at 10 µM was -1.52%.

With `Cc1cc(F)ccc1NC(=O)Cn1cc(C(=O)O)ccc1=O`, the cytotoxicity at 10 µM is -0.555%.

Regarding `CCOc1ccc(-n2nnc(C(=O)O)c2-c2ccccn2)cc1`, the cytotoxicity at 10 µM is -9.31%.

`O=C(c1ccsc1)N1C[C@@H]2C[C@@H](c3nnc(C4CC4)o3)O[C@@H]2C1`: the cytotoxicity at 10 µM is -6.15%.

For `CO[C@@H]1CC[C@H]2[C@H]1OCCN2C(=O)C1=CCCC1`, the cytotoxicity at 10 µM was -6.34%.

For the molecule `CCN(Cc1ccccc1)C(=O)c1cc(C2CCCN2C)ccn1` (stereo unspecified), the cytotoxicity at 10 µM was -14.2%.

With `Cc1ccccc1C(=O)N1CCC(n2nnc3cc(F)ccc32)CC1`, the cytotoxicity at 10 µM was determined as 3.94%.

On to `CCOC(=O)N1CCC(C(=O)Nc2nnc(C(F)(F)F)[nH]2)CC1`, for which the cytotoxicity at 10 µM is -6.01%.

In the case of `CC(CN1CCOCC1)NC(=O)Nc1cccnc1-n1cccn1` (stereo unspecified), the cytotoxicity at 10 µM is -1.7%.

In the case of `CS(=O)(=O)NC1CCN(C(=O)NCC2CCCO2)CC1` (stereo unspecified), the cytotoxicity at 10 µM was -1.9%.

Regarding `NC(=O)COCCNC(=O)Nc1sc2ccccc2c1Cl`, the cytotoxicity at 10 µM amounted to 8.81%.

Turning to `CN(CCSc1nncn1CC(F)(F)F)c1ccccc1`, the cytotoxicity at 10 µM was -1.86%.

For the molecule `CC(C)CC(NC(=O)CN(C)C(=O)c1ccco1)c1cccs1` (stereo unspecified), the cytotoxicity at 10 µM is -1.24%.

`CCN(Cc1ccccn1)C1CCN(c2ccccc2)C1=O` (stereo unspecified): the cytotoxicity at 10 µM is 4.34%.

On to `Cc1cccc(N2CCN(C(=O)CNCCn3cc(C)cn3)CC2)c1`, for which the cytotoxicity at 10 µM is -2.83%.

For `CN(C)c1cccc(C(=O)Nc2cnn(Cc3ccccn3)c2)c1`, the cytotoxicity at 10 µM came to 4.81%.

Regarding `CCCc1noc(C(C)N(CC)Cc2ccco2)n1` (stereo unspecified), the cytotoxicity at 10 µM was found to be 7.3%.

For `Cc1nc(CSCCC(=O)NCCNC(=O)OC(C)(C)C)cs1`, the cytotoxicity at 10 µM is -2.3%.

For `CN(C1CCCCC1)S(=O)(=O)NC1CCN(c2ncccn2)CC1`, the cytotoxicity at 10 µM turned out to be 6.99%.

On to `CC(C)Nc1cccc(C(=O)NCC(O)c2ccc(F)cc2F)c1` (stereo unspecified), for which the cytotoxicity at 10 µM stood at 14.8%.

For `CCOCCC1(CNC(=O)c2ccc(C)nc2)CCCC1`, the cytotoxicity at 10 µM was 7.25%.

Turning to `CN(C)c1ncccc1C(=O)N1CCN(C2=NCC(C)(C)S2)CC1`, the cytotoxicity at 10 µM was determined as 5.03%.

For `Cc1cccn2c(=O)cc(CN3CCCC3Cn3cncn3)nc12` (stereo unspecified), the cytotoxicity at 10 µM was determined as 0.714%.

Take `C[S+]([O-])c1nncn1CC(=O)c1ccc(OC(F)F)cc1` (stereo unspecified): the cytotoxicity at 10 µM was -8.56%.

Regarding `Cc1cnn(CC2CN(CCS(C)(=O)=O)CCO2)c1` (stereo unspecified), the cytotoxicity at 10 µM was -2.25%.

In the case of `Cc1cc(CNC(=O)[C@H]2CCCCN2C(=O)OC(C)(C)C)on1`, the cytotoxicity at 10 µM was -0.82%.

Turning to `Cc1cc(C)c(C(=O)Nc2cccc(CN3CCC(CO)CC3)c2)o1`, the cytotoxicity at 10 µM is -140%.

`CCc1nc(CN(C)C2CCN(Cc3nc(C4CC4)no3)C2)no1` (stereo unspecified): the cytotoxicity at 10 µM came to 14.9%.

As for `CCNC(=O)CN1CCN(c2ccnc3c(F)ccc(F)c23)CC1`, the cytotoxicity at 10 µM came out at 11.7%.

As for `NC(=O)c1cnc(NC2CCN(c3ccccc3)CC2)c(Cl)c1`, the cytotoxicity at 10 µM was 6.07%.

Regarding `Cc1c(NCC(C)(C)C)cccc1C(=O)NCc1ncnn1C`, the cytotoxicity at 10 µM was -3.53%.

Regarding `OCCN1CCC(CNCc2ccc(Br)cc2)CC1`, the cytotoxicity at 10 µM was -8.29%.

With `CCN(CC)C(=O)CN(C)C(=O)c1cc(-c2cccc(Cl)c2)no1`, the cytotoxicity at 10 µM worked out at 4.28%.

Regarding `O=C(NCCNc1cncc(Br)c1)c1ccc(O)cc1`, the cytotoxicity at 10 µM came to 3.73%.

As to `O=C(Nc1ccc(F)cc1)C1CCc2ccccc2N1` (stereo unspecified), the cytotoxicity at 10 µM was 2.4%.

For the molecule `CCOc1nnc(CN(Cc2ccccc2)CC(O)c2ccco2)s1` (stereo unspecified), the cytotoxicity at 10 µM was -1.57%.

Consider `COCCCNC(=O)Nc1cccc(Cl)c1-n1cccn1`, for which the cytotoxicity at 10 µM stood at 1.13%.

Consider `CCN(C(C)=O)c1nc(CN2CCN(c3nccs3)CC2)cs1`, for which the cytotoxicity at 10 µM is -6.01%.

Consider `Brc1cnc(NCc2ccccc2N2CCOCC2)nc1`, for which the cytotoxicity at 10 µM was found to be 1.3%.

On to `COc1cncc(N2CCN(Cc3ccncc3Cl)CC2)n1`, for which the cytotoxicity at 10 µM is 1.66%.

Turning to `CCS(=O)(=O)NCCCNc1ncnc2cc(F)c(F)cc12`, the cytotoxicity at 10 µM was 9.29%.

As for `COc1ccccc1C(C)(C)NC(=O)NC1CCC(O)CC1` (stereo unspecified), the cytotoxicity at 10 µM is -3.6%.

For `CCOc1ccc(CN(C)C(=O)COc2ccc(C)nc2)cc1`, the cytotoxicity at 10 µM amounted to 22.7%.

Regarding `CN1CCN(S(=O)(=O)c2cncc(F)c2)c2ccccc2C1`, the cytotoxicity at 10 µM is -3.69%.

With `COc1cc(CN(C)C(=O)NCCC2CCCO2)ccc1SC` (stereo unspecified), the cytotoxicity at 10 µM was -13.8%.

As to `CCc1nsc(NC2CCCn3nc(CC)nc32)n1` (stereo unspecified), the cytotoxicity at 10 µM amounted to 16.2%.

For `CN(C)CCn1c(=O)oc2ccc(NC(=O)c3cc(Cl)c[nH]3)cc21`, the cytotoxicity at 10 µM came out at 6.79%.

For `OC(CN1CCN(c2ncccn2)CC1)c1cccc(F)c1` (stereo unspecified), the cytotoxicity at 10 µM came to 2.4%.

Take `COc1ccc(NC(=O)C(c2cccc(F)c2)N2CCOCC2)cc1` (stereo unspecified): the cytotoxicity at 10 µM came to 2.42%.

In the case of `CC(C)[C@H](CO)Nc1nccc(-c2c[nH]nc2-c2ccncc2)n1`, the cytotoxicity at 10 µM is -4.66%.

For `CCC[C@@H]1CN(c2cncc(C(=O)N3CCOCC3)n2)C[C@H]1N(C)C`, the cytotoxicity at 10 µM was 4.63%.

For the molecule `Cc1nn(C)c(C)c1CN(Cc1cccn1-c1ncccn1)C(C)C`, the cytotoxicity at 10 µM was -0.316%.

As to `OCC1CCCCN1Cc1nc(Cc2cccc(F)c2)no1` (stereo unspecified), the cytotoxicity at 10 µM was -137%.

For the molecule `Cc1cc(C)c(C(=O)N[C@H](C(N)=O)c2ccccc2)c(=O)[nH]1`, the cytotoxicity at 10 µM is -2.06%.

`CCc1ccc(CN(C)Cc2cnc(S(=O)(=O)CC)n2CCOC)cc1`: the cytotoxicity at 10 µM was -2.19%.

On to `CC(C)c1noc(C2CCCN2S(=O)(=O)N2CCCCCC2)n1` (stereo unspecified), for which the cytotoxicity at 10 µM came out at 4.73%.

`CC(=O)N1CCc2c(nc(-c3cccnc3)nc2N(C)CC(O)CO)C1` (stereo unspecified): the cytotoxicity at 10 µM was -2.03%.

In the case of `Cc1nc(-c2nnc(SCC(=O)O)n2C(C)c2ccccc2)co1` (stereo unspecified), the cytotoxicity at 10 µM was -6.3%.

With `CCC(NC(=O)c1cnc(-c2cccnc2)nc1)c1ccnn1C` (stereo unspecified), the cytotoxicity at 10 µM is -2.11%.

With `Cc1cc(CN2CCC(CNC(=O)c3ccc4[nH]cnc4c3)C2)[nH]n1` (stereo unspecified), the cytotoxicity at 10 µM is -145%.

On to `C[C@@H]1CN(C(=O)C2CCS(=O)(=O)CC2)C[C@@]1(O)C1CC1`, for which the cytotoxicity at 10 µM came to 3.99%.

Take `CCC[C@H]1CN(CCS(C)(=O)=O)C[C@@H]1NC(=O)c1ccccc1F`: the cytotoxicity at 10 µM is -5.88%.

In the case of `Cc1nc2sccn2c1C(=O)N1CCc2c(nc(N)[nH]c2=O)C1`, the cytotoxicity at 10 µM is -3.22%.

`COc1ccccc1OCc1cc(C(=O)N2CCCCCC2CO)n[nH]1` (stereo unspecified): the cytotoxicity at 10 µM is -2.48%.

Consider `O=C(NCCc1cnccn1)c1cccc(S(=O)(=O)NC2CCOC2)c1` (stereo unspecified), for which the cytotoxicity at 10 µM was found to be 6.3%.

As to `CCC(OC)C(=O)N1CCc2nc(NC)nc(C(=O)N3CCCC3)c2C1` (stereo unspecified), the cytotoxicity at 10 µM was -18.3%.

`CN1CCC(c2nnc(CN3CCC(O)CC3)n2C)CC1`: the cytotoxicity at 10 µM was -8.94%.

`Cc1nn(C)c(Cl)c1C1CCCN1Cc1nnc(C2CC2)o1` (stereo unspecified): the cytotoxicity at 10 µM is -6.18%.

Regarding `NC(=O)c1cccc(C(=O)N2CCCC(n3ccnc3)C2)c1` (stereo unspecified), the cytotoxicity at 10 µM was -14%.

As for `CC(C)c1noc(CN2CCN(C(=O)c3cccc(F)c3)CC2)n1`, the cytotoxicity at 10 µM was -4.27%.

As for `Cc1nn(C)c(N(C)C)c1CNCc1cccc(Cn2ccnc2)c1`, the cytotoxicity at 10 µM is -12%.

For the molecule `Cn1c(C2CC2)nc2c1CCN(CC(=O)Nc1ccncc1)C2`, the cytotoxicity at 10 µM was -11.8%.

`COCCOc1cccc(C(=O)N2CCCCC2c2nccs2)c1` (stereo unspecified): the cytotoxicity at 10 µM was -9.5%.

For the molecule `CN(Cc1ccccc1F)C(=O)CS(=O)(=O)Cc1ccc(Cl)c(Cl)c1`, the cytotoxicity at 10 µM is 3.2%.

Consider `Cc1cc(C(=O)N[C@H](C)c2onc(-c3cccnc3)c2C(=O)O)c(C)o1`, for which the cytotoxicity at 10 µM is 1.47%.

On to `Cc1ccc(CN2Cc3ccnn3CC(C(=O)NCC3CC3)C2)o1` (stereo unspecified), for which the cytotoxicity at 10 µM is -15.9%.

Regarding `O=C(NCc1cccs1)c1nc2c(o1)CN(CC1CC1)C2`, the cytotoxicity at 10 µM was -2.83%.

For `COCCO[C@H]1CCN(Cc2cccnc2)[C@H]1Cc1cccnc1`, the cytotoxicity at 10 µM was found to be 0.0623%.

Take `CN1CCN(C2COC3(CCN(CC4CC4)CC3)C2)CC1` (stereo unspecified): the cytotoxicity at 10 µM is -6.81%.

Regarding `O=C1CCCN1Cc1nnc2n1CCN(Cc1ccccn1)CC2`, the cytotoxicity at 10 µM was -9.87%.

With `Cn1cc(CN2CCC(F)(F)C3(CCN(c4cnccn4)C3)C2)cn1` (stereo unspecified), the cytotoxicity at 10 µM was -9.93%.

Turning to `Cn1cccc1C(=O)NC[C@]12COC[C@H]1CN(Cc1nccs1)C2`, the cytotoxicity at 10 µM was -2.74%.

Regarding `COC1COC2(CCN(Cc3cccc(Cl)c3)CC2)C1` (stereo unspecified), the cytotoxicity at 10 µM is -1.31%.
